# Assay outcomes (PubChem BioAssay)
# MC4R barr agon – human MC4R agonism via beta-arrestin | P32245 | U2OS MC4R beta-arrestin complementation, luminescence; percent of melanotan II response, DMSO zero | activation, % at 8.9 µM | 360,000 tested, 0.98% active | AID 540308;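 active means activation above a per-plate cutoff, the mean activation of sample wells on that plate plus 3 SD, cut at about 8% in these data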
# Target sequence (P32245 whole entry, looked up): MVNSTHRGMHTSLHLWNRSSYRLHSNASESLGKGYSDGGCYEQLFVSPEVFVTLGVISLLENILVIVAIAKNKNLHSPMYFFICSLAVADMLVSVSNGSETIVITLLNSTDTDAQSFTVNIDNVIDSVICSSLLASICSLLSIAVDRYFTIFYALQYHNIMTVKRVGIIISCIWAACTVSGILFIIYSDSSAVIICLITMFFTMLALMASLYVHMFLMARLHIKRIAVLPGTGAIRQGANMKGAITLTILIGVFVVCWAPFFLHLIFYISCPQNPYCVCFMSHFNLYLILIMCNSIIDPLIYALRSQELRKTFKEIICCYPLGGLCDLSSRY
# MC4R antag cAMP – antagonists of human melanocortin 4 receptor (MC4R); P32245; MC4R-expressing cells, MTII-stimulated cAMP, LANCE TR-FRET; inhibition, % at 6.5 µM; 360,000 tested, 0.48% active;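 active means inhibition above its plate's cutoff, the mean of tested wells on that plate plus 3 SD, cut at about 29% in these data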;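 further: 0% = Melanotan II alone and 100% = Melanotan II plus saturating MCL0020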
#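 System: U2OS cells stably expressing human melanocortin 4 receptor (MC4R). Reagent: Melanotan II challenge after compound preincubation. Doses: 6.5 µM. Times: 30-min compound, 1-h challenge, 1-h detection, room temperature. Measured by: TR-FRET with Eu-cAMP and labeled anti-cAMP, 671 nm. Replicates: singlicate.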
# A1 inh – inhibitors of the anti-apoptotic protein A1, read as caspase activation | MEF A1-2A-BIM cells, Caspase-Glo 3/7 luminescence, 3 h; percent of clofoctol response, vehicle zero | caspase activation, % (test concentration not listed) | 330,000 tested, 0.066% active | AID 2462;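 active means over half of replicate activation scores above 10%, or exactly half above 10 with the replicate mean above 10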
# UPR CHOP act – activators of apoptotic arm of unfolded protein response (CHOP) | AID 449763 | CHO-CHOP luciferase reporter, UPR activation, luminescence; percent of tunicamycin response over DMSO baseline | activation, % at 10 µM | 330,000 tested, 0.34% active;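 active means at 10 µM dose, activation of 40% or more, normalized to positive control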;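 further: 100% = tunicamycin at 10 µg/mL and 0% = DMSO alone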
#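 System: CHO-CHOP luciferase reporter cell line; amount: 500 cells/well; buffer or medium: F12 medium containing 10% fetal bovine serum; incubation: 6 h compound exposure at 37 °C after overnight seeding; measured by: luciferase luminescence after 10 min with Steady-Glo reagent; evaluation: % reporter activation, DMSO baseline versus tunicamycin full activation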
# XBP1 UPR activ – adaptive UPR (XBP1) activation; CHO-XBP1 luciferase reporter, IRE1-XBP1 UPR activation, luminescence; percent of tunicamycin response, DMSO as zero; activation, % at 20 µM; 330,000 tested, 0.33% active;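 active means versus positive control, 20 µM dose yields 30% or more activation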;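 further: 100% = tunicamycin at 10 µg/mL and 0% = DMSO only wells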
#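 Test system: CHO-XBP1 luciferase reporter cells | Buffer or medium: Serum-containing F12 medium, 10% FBS | Schedule: 6 h compound exposure at 37 °C, 5% CO2 | Detection: Steady-Glo luciferase glow luminescence, 10 min after reagent addition | Read-out basis: Activation, % of tunicamycin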
# An asterisk follows results filed as active; nt = not tested or not shown. Shown are actives, neighbours in structure and some others; about 2% of the full set was active somewhere.
SMILES,MC4R barr agon,MC4R antag cAMP,A1 inh,UPR CHOP act,XBP1 UPR activ
O=C(O)CCC1C(=O)NC(=O)CC1c1ccccc1 (centres undefined),-2.0,5.8,nt,nt,nt
Cc1ccc(C(=O)COC(=O)c2ccc3c(c2)C(=O)N(c2cccc4ncccc24)C3=O)cc1,-0.7,-0.6,6.4*,-0.8,-2.6
CCCCC(=O)N(C)c1c(CC)nc2c(OCC=C(C)C)cccn12,-0.9,1.9,nt,nt,nt
Cc1cccc(C(O)c2ncc(-c3ccc(F)cc3)[nH]2)c1C (centres undefined),-1.5,3.0,nt,nt,nt
COc1ccc(N(CCCN2C(=O)c3cccc4cccc(c34)C2=O)C(=O)c2cccnc2)cc1,11.0*,-24.8,0.3,1.2,-1.0
COc1ccccc1/C=C\C=N\n1c(-c2ccc(Cl)cc2)n[nH]c1=S,8.9*,7.5,-1.1,1.3,4.3
Fc1cccc(CCN2CCNC[C@@H]2Cc2ccccc2)c1,4.4,11.8,1.0,0.8,0.9
O=C(O)CNS(=O)(=O)c1ccc(F)cc1,0.8,7.1,-0.1,-0.6,4.6
COC(=O)C1C(O)=C(C=NCc2ccccc2)C(=O)CC1(C)C (centres undefined),-0.7,0.8,0.0,1.7,2.3
Fc1ccc(Oc2nc(-c3ccccn3)nc3ccccc23)cc1,0.7,-4.6,-0.9,23.9,13.0
O=C(Nc1nnc(SCc2ccc(Cl)cc2)s1)c1ccco1,8.8*,-2.8,-0.9,1.1,-1.6
COc1ccc(-c2csc3ncnc(Sc4nnnn4C)c23)cc1,-1.7,2.6,1.7,1.3,-0.2
Cc1ccc(C)c(OCCC(=O)OCC(=O)Nc2ccc(Cl)cn2)c1,9.5*,3.5,-0.2,0.8,-0.9
Cc1ccccc1NC(=O)C1C2/C=C\CCCCC21 (centres undefined),8.8*,6.9,-0.1,-0.4,-1.7
CC1=NOC(=O)/C1=C/c1ccc(O)c(Br)c1,-1.0,-4.8,-0.1,1.4,8.9
COc1cccc2sc(Nc3nnc(-c4ccccc4Cl)o3)nc12,-0.6,-7.2,-4.8,6.0,5.3
Cc1ccc(NC(=O)CC2S/C(=N/c3nccs3)N(C)C2=O)cc1C (centres undefined),8.6*,-2.5,-0.1,0.1,-1.1
O=C(COC(=O)/C=C/c1cccc(Cl)c1)Nc1ccc2[nH]c(=O)[nH]c2c1,-2.0,0.6,-0.1,1.5,-1.7
CCCN(CCC)c1nc(-c2ccccn2)nc2ccccc12,-3.8,17.8,1.1,69.2*,7.1
Cn1nnnc1SC1CC(=O)N(c2ccccc2)C1=O (centres undefined),-2.1,17.5,-1.0,0.7,0.5
Fc1ccc(N=c2ssnc2Cl)c(F)c1,1.9,28.6*,0.0,1.8,-4.3
CC(C)NC(=O)N(C)C[C@H]1Oc2c(NC(=O)Nc3ccc(C(F)(F)F)cc3)cccc2C(=O)N([C@H](C)CO)C[C@@H]1C,-0.7,12.9,0.2,1.4,1.6
CC(=O)Nc1ccc(CNc2nc3cc(-c4ccsc4)sc3c(=O)n2C)cc1,-0.5,13.2,nt,nt,nt
CCCCC(=O)N(C)c1c(C)nc2ccc(C(=O)NCCN(C)C)cn12,-0.2,-6.4,nt,nt,nt
CCOc1ccc(-c2nnn(CC(=O)NCc3ccc4c(c3)OCO4)n2)cc1,9.3*,-2.3,0.6,-1.6,0.2
SMILES,MC4R barr agon,MC4R antag cAMP,A1 inh,UPR CHOP act,XBP1 UPR activ
CC(C)(C)NC(=O)NC(=O)COC(=O)c1ccc(OC(F)(F)F)cc1,8.4*,0.8,-1.1,2.9,-0.9
C=CCNc1nc(-c2cccc(OC)c2O)nc2ccccc12,9.4*,-10.0,0.3,-0.5,11.0
O=C(COC(=O)COc1cccc(C(F)(F)F)c1)NC(=O)NC1CCCCC1,8.7*,-2.2,1.2,2.4,0.8
CCc1nnc(NC(=O)CSc2nc3cccnc3n2C2CCCCC2)s1,0.3,7.8,0.2,0.8,-1.6
O=C(NC(c1cccnc1)c1ccc2c(c1)OCO2)C1CCN(CCOc2ccc(Cl)cc2Cl)CC1 (centres undefined),-0.5,-1.2,nt,nt,nt
S=C(Nc1ccc(Cl)cc1)c1nc2ccccc2s1,8.6*,-2.7,-5.5,4.2,2.1
Cc1ccc(NN2C(=O)C=C(c3ccc(Cl)cc3)C2=O)cc1,-3.7,10.9,10.8*,-5.5,-10.9
CCCc1c(NC(=O)Nc2ccc(Cl)cc2Cl)cnn1-c1ccccc1,9.2*,9.4,0.8,0.5,2.2
CC(C)(C)c1ccc(C(=O)Nc2nnc(Cc3c[nH]c4ccccc34)s2)cc1,8.3*,8.7,0.8,3.2,-0.4
Cc1onc(-c2ccccc2Cl)c1C(=O)Oc1cc(N)n(S(=O)(=O)c2ccc(F)cc2)n1,0.9,28.8*,-0.1,6.8,-4.8
CN(C)Cc1ccccc1-c1cccc2nccn12,1.4,3.2,nt,nt,nt
O=c1oc2ccccc2cc1-c1cn2cccnc2n1,0.6,-0.5,-5.5,-2.9,-2.9
C#CCOCCOCCOCCNc1nc(N2CCN(C(=O)CCCCCCCCCCNC(=O)[C@@H](CCSC)n3cc(CCO)nn3)CC2)nc(N2CCN(C(=O)CCCCCCCCCCNC(=O)[C@H]([C@@H](C)CC)n3cc(CCCCN=C(N)N)nn3)CC2)n1,1.7,40.8*,1.5,1.9,0.4
OCCN1CCN(C2CCC(c3ccc(F)cc3)c3ccc(F)cc32)CC1 (centres undefined),9.0*,5.5,0.5,0.7,1.4
Nc1nc(-c2ccccn2)nc(N)c1Cc1ccc(Cl)cc1Cl,-1.4,2.1,-0.1,34.2,43.2*
COc1cc(C(=O)NC2CC(C)CC(C)(C)C2)cc(OC)c1OC (centres undefined),0.4,3.5,nt,nt,nt
COc1ccccc1S(=O)(=O)N(C)C[C@@H]1OCc2cnnn2CCCC(=O)N([C@H](C)CO)C[C@H]1C,-0.8,-3.0,nt,nt,nt
CC1=CC2C(C(O)CC3(C)C2CC(C)C32OCOC23COCO3)C2(C)C/C(=C\O)C(=O)C=C12 (centres undefined),29.4*,25.8,nt,nt,nt
COCCNC(=O)C1(C)CCN(C(=O)c2ccc(SC(F)(F)F)cc2)C1 (centres undefined),-1.8,5.1,nt,nt,nt
COc1ccccc1NC(=O)NC(=O)c1ccccc1,8.8*,0.4,-9.3,1.7,0.6
CCC/C=C/c1ccc(CN2C(CC(C)C)C(=O)N(Cc3cn(Cc4ccco4)nn3)CCS2(=O)=O)cc1 (centres undefined),-0.7,3.6,nt,nt,nt
N#CCC(=O)N/N=C/c1cn(Cc2ccc(Cl)cc2Cl)c2ccccc12,16.6*,1.1,1.3,-0.3,5.9
Cc1ccc2nc(-c3ccc(NC(=O)Cc4cccs4)cc3)[nH]c2c1,9.4*,15.4,-0.3,3.6,4.4
CC(C)N(C(=O)COC(=O)c1ccccc1C(=O)c1ccc(Cl)c([N+](=O)[O-])c1)C(C)C,-5.0,19.5,0.0,0.3,-1.9
